According to ChEMBL document CHEMBL3407457, “Microwave-assisted synthesis of certain pyrrolylpyridines, some derived ring systems and their evaluation as anticancer and antioxidant agents” (Eur J Med Chem, 2015):

What was measured:
U-251 = test: Growth inhibition of human U251 cells at 10 uM after 48 hrs by sulforhodamine B assay; type: functional; conditions: U-251, 48 h, read-out: GI
Outline: (§1)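 NCI-60 primary screen: cells given a single 10 µM dose under 48 h continuous exposure. Growth/viability estimated by sulforhodamine B protein assay. Reported as percent growth of treated cells (mean graph), expressed as percent growth inhibition.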

[1] = Growth inhibition of human EKVX cells at 10 uM after 48 hrs by sulforhodamine B assay; type: functional; conditions: read-out: GI; outline: as §1
[2] = Growth inhibition of human OVCAR4 cells at 10 uM after 48 hrs by sulforhodamine B assay; type: functional; conditions: OVCAR-4, 48 h, read-out: GI; outline: as §1
HL-60(TB) = test: Growth inhibition of human HL-60(TB) cells at 10 uM after 48 hrs by sulforhodamine B assay; type: functional; conditions: HL-60, 48 h, read-out: GI
Outline: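 NCI-60 one-dose primary screen, HL-60(TB) within the leukemia subpanel. Single 10 µM concentration, 48 h continuous exposure. Growth estimated by sulforhodamine B protein assay. Percent growth of treated cells expressed as percentage growth inhibition (GI%).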

[3] = Growth inhibition of human Hs 578T cells at 10 uM after 48 hrs by sulforhodamine B assay; type: functional; conditions: read-out: GI; outline: as §1
SNB-75 = test: Growth inhibition of human SNB75 cells at 10 uM after 48 hrs by sulforhodamine B assay; type: functional; conditions: SNB-75, 48 h, read-out: GI; outline: as §1
IGROV-1 = test: Growth inhibition of human IGROV1 cells at 10 uM after 48 hrs by sulforhodamine B assay; type: functional; conditions: IGROV-1, 48 h, read-out: GI; outline: as §1
[4] = Growth inhibition of human RPMI8226 cells at 10 uM after 48 hrs by sulforhodamine B assay; type: functional; conditions: RPMI-8226, 48 h, read-out: GI; outline: as §1
A498 = test: Growth inhibition of human A498 cells at 10 uM after 48 hrs by sulforhodamine B assay; type: functional; conditions: A498, 48 h, read-out: GI; outline: as §1
[5] = Growth inhibition of human MOLT4 cells at 10 uM after 48 hrs by sulforhodamine B assay; type: functional; conditions: MOLT-4, 48 h, read-out: GI; outline: as §1
CCRF-CEM = test: Growth inhibition of human CCRF-CEM cells at 10 uM after 48 hrs by sulforhodamine B assay; type: functional; conditions: read-out: GI; outline: as §1
[6] = Antioxidant activity assessed as DPPH radical scavenging activity at 10^-3 M incubated for 30 mins by spectrophotometry; type: physicochemical; conditions: 0.5 h, 1000 µM
Outline: (§2)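 Compound at 10^-3 or 10^-4 M mixed with methanolic DPPH (0.1 mL of 1 mM stock; 3 mL total volume), shaken, kept in the dark 30 min at room temperature. Absorbance read at 517 nm. Scavenging (%) = (A_control − A_sample)/A_control × 100, where the control is DPPH in methanol alone. BHT served as reference antioxidant. Triplicate, mean ± SD of three independent experiments.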

[7] = Growth inhibition of human HOP92 cells at 10 uM after 48 hrs by sulforhodamine B assay; type: functional; conditions: HOP-92, 48 h, read-out: GI; outline: as §1
K562 = test: Growth inhibition of human K562 cells at 10 uM after 48 hrs by sulforhodamine B assay; type: functional; conditions: K562, 48 h, read-out: GI; outline: as §1
CAKI-1 = test: Growth inhibition of human CAKI-1 cells at 10 uM after 48 hrs by sulforhodamine B assay; type: functional; conditions: CAKI-1, 48 h, read-out: GI; outline: as §1
NCI-H522 = test: Growth inhibition of human NCI-H522 cells at 10 uM after 48 hrs by sulforhodamine B assay; type: functional; conditions: NCI-H522, 48 h, read-out: GI; outline: as §1
T47D = test: Growth inhibition of human T47D cells at 10 uM after 48 hrs by sulforhodamine B assay; type: functional; conditions: read-out: GI; outline: as §1
SK-MEL-5 = test: Growth inhibition of human SK-MEL-5 cells at 10 uM after 48 hrs by sulforhodamine B assay; type: functional; conditions: SK-MEL-5, 48 h, read-out: GI; outline: as §1
[8] = Growth inhibition of human HCT116 cells at 10 uM after 48 hrs by sulforhodamine B assay; type: functional; conditions: HCT-116, 48 h, read-out: GI; outline: as §1
[9] = Growth inhibition of human HCT15 cells at 10 uM after 48 hrs by sulforhodamine B assay; type: functional; conditions: HCT-15, 48 h, read-out: GI; outline: as §1
[10] = Growth inhibition of human LOXIMVI cells at 10 uM after 48 hrs by sulforhodamine B assay; type: functional; conditions: LOX IMVI, read-out: GI; outline: as §1
[11] = Antioxidant activity assessed as DPPH radical scavenging activity at 10^-4 M incubated for 30 mins by spectrophotometry; type: physicochemical; conditions: 0.5 h, 100 µM; outline: as §2
[12] = Growth inhibition of human PC3 cells at 10 uM after 48 hrs by sulforhodamine B assay; type: functional; conditions: PC-3, 48 h, read-out: GI; outline: as §1
MDA-MB-468 = test: Growth inhibition of human MDA-MB-468 cells at 10 uM after 48 hrs by sulforhodamine B assay; type: functional; conditions: MDA-MB-468, 48 h, read-out: GI; outline: as §1
[13] = Growth inhibition of human UACC62 cells at 10 uM after 48 hrs by sulforhodamine B assay; type: functional; conditions: UACC-62, 48 h, read-out: GI; outline: as §1
ACHN = test: Growth inhibition of human ACHN cells at 10 uM after 48 hrs by sulforhodamine B assay; type: functional; conditions: read-out: GI; outline: as §1
[14] = Growth inhibition of human UO31 cells at 10 uM after 48 hrs by sulforhodamine B assay; type: functional; conditions: UO-31, 48 h, read-out: GI; outline: as §1

With CCSc1nc(N)c2c(-c3cccn3C)c3c(nc2n1)C(C)CCC3 (configuration not stated) as the compound, how does the inhibition of growth at 10 µM (U-251) read?
The inhibition of growth at 10 µM was 16.7%.

And the inhibition of growth at 10 µM [1]?
Its inhibition of growth at 10 µM is 34.1%.

And the inhibition of growth at 10 µM [2]?
Its inhibition of growth at 10 µM is 23.4%.

What about the inhibition of growth at 10 µM (HL-60(TB)) of the same compound?
Its inhibition of growth at 10 µM is 25.8%.

What about the inhibition of growth at 10 µM [3] of the same compound?
Its inhibition of growth at 10 µM is 15.2%.

And the inhibition of growth at 10 µM (SNB-75)?
Its inhibition of growth at 10 µM is 21.4%.

What about the inhibition of growth at 10 µM (IGROV-1) of the same compound?
Its inhibition of growth at 10 µM is 35.3%.

And the inhibition of growth at 10 µM [4]?
The inhibition of growth at 10 µM was 68.5%.

What about the inhibition of growth at 10 µM (A498) of the same compound?
Its inhibition of growth at 10 µM is 26.5%.

And the inhibition of growth at 10 µM [5]?
Its inhibition of growth at 10 µM is 42.3%.

What about the inhibition of growth at 10 µM (CCRF-CEM) of the same compound?
Its inhibition of growth at 10 µM is 21.6%.

And the “inhibition (INH)” value [6]?
The value was 28%.

And the inhibition of growth at 10 µM [7]?
Its inhibition of growth at 10 µM is 28.7%.

And the inhibition of growth at 10 µM (K562)?
The inhibition of growth at 10 µM was 37.4%.

And the inhibition of growth at 10 µM (CAKI-1)?
The inhibition of growth at 10 µM was 21.7%.

And the inhibition of growth at 10 µM (NCI-H522)?
Its inhibition of growth at 10 µM is 33.8%.

And the inhibition of growth at 10 µM (T47D)?
Its inhibition of growth at 10 µM is 54.2%.

And the inhibition of growth at 10 µM (SK-MEL-5)?
The inhibition of growth at 10 µM was 13.1%.

And the inhibition of growth at 10 µM [8]?
The inhibition of growth at 10 µM was 35.3%.

What about the inhibition of growth at 10 µM [9] of the same compound?
The inhibition of growth at 10 µM was 10.8%.

What about the inhibition of growth at 10 µM [10] of the same compound?
The inhibition of growth at 10 µM was 12.9%.

And the “inhibition (INH)” value [11]?
The value was 16%.

What about the inhibition of growth at 10 µM [12] of the same compound?
Its inhibition of growth at 10 µM is 57.1%.

And the inhibition of growth at 10 µM (MDA-MB-468)?
The inhibition of growth at 10 µM was 15.4%.

And the inhibition of growth at 10 µM [13]?
Its inhibition of growth at 10 µM is 24.1%.

And the inhibition of growth at 10 µM (ACHN)?
The inhibition of growth at 10 µM was 11.9%.

And the inhibition of growth at 10 µM [14]?
Its inhibition of growth at 10 µM is 45.8%.
